Some results are limits rather than exact numbers.

What all share (assay type): functional
The test system of test [1] is Mycobacteroides abscessus. The test can be described thus: Antimicrobial activity against Mycobacterium abscessus isolate MC724 at day 7 preincubated with 0.1 ug/ml for 3 days by broth microdilution method. The method, boiled down: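 To test inducible resistance, cultures were preincubated for 3 days in clarithromycin or erythromycin, within 0.01–1 μg/ml. The period was set so cultures passed at least two generations, judged by turbidity increase. Clarithromycin MIC was then determined by CLSI-conforming broth microdilution and read on the stated day, from day 3 up to 14.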
Background: In broth dilution the organism is exposed to a series of concentrations in liquid medium.

Test [2] has as its system Mycobacteroides abscessus. The test can be described thus: Antimicrobial activity against Mycobacterium abscessus isolate MC1028 at day 9 preincubated with 0.1 ug/ml for 3 days by broth microdilution method. The method, boiled down:
(§1)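 Clarithromycin MIC by CLSI-conforming broth microdilution. Before testing, cultures were preincubated for 3 days, either in medium alone or in clarithromycin or erythromycin (tested range 0.01–1 μg/ml). Preincubation ran for at least two generations, judged by turbidity increase. Plates were read on day 3 and on extended incubation at days 5 to 14.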

Test [3] relates to Mycobacteroides abscessus. As to the kind of experiment: Antimicrobial activity against Mycobacterium abscessus isolate MC720 at day 9 by broth microdilution method. Particulars: isolate MC720, 216 h. The method, boiled down: (§2)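 Clarithromycin MIC by broth microdilution following CLSI guidelines. Before testing, organisms were preincubated for 3 days in medium alone or in clarithromycin or erythromycin (0.01–1 μg/ml), long enough for at least two generations judged by turbidity increase. MICs were read on day 3 and again on extended incubation out to day 14.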

In test [4] the test system is Mycobacteroides abscessus. The test can be described thus: Antimicrobial activity against Mycobacterium abscessus isolate MC879 at day 3 by broth microdilution method. As to conditions: isolate MC879, 72 h. The method, boiled down: (§3)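 Clarithromycin MIC by broth microdilution following CLSI guidelines. Organisms were preincubated […], for 3 days before the assay. This allowed at least two generations, judged by the rise in turbidity. The MIC was read at the stated day, with incubation extended from day 3 to as long as 14 days.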

The test system of test [5] is Mycobacteroides abscessus. The test can be described thus: Antimicrobial activity against Mycobacterium abscessus isolate MAB30 at day 3 by broth microdilution method. Particulars: isolate MAB30, 72 h. The method, boiled down: as §1
Test [6] deals with Mycobacteroides abscessus. The test can be described thus: Antimicrobial activity against Mycobacterium abscessus isolate MC879 at day 14 by broth microdilution method. Particulars: isolate MC879, 336 h. The method, boiled down:
as §3

Test [7] has as its system Mycobacteroides abscessus. As to the kind of experiment: Antimicrobial activity against Mycobacterium abscessus isolate MC723 at day 14 preincubated with 0.1 ug/ml for 3 days by broth microdilution method. The method, boiled down:
as §2

Test [8] deals with Mycobacteroides abscessus. As to the kind of experiment: Antimicrobial activity against Mycobacterium abscessus isolate MC958 at day 9 by broth microdilution method. As to conditions: isolate MC958, 216 h.

Take `CC[C@H]1OC(=O)[C@H](C)[C@@H](O[C@H]2C[C@@](C)(OC)[C@@H](O)[C@H](C)O2)[C@H](C)[C@@H](O[C@@H]2O[C@H](C)C[C@H](N(C)C)[C@H]2O)[C@](C)(OC)C[C@@H](C)C(=O)[C@H](C)[C@@H](O)[C@]1(C)O` [CLARITHROMYCIN]: the MIC (usually the lowest concentration found to suppress growth) in test [1] was > 32 µg/mL; in test [2], ≤ 0.5 µg/mL; in test [3], > 32 µg/mL; in test [4], ≤ 0.5 µg/mL; in test [5] it was ≤ 0.5 µg/mL; in test [6], > 32 µg/mL. The MIC in test [7] and in test [8] was > 32 µg/mL throughout.

The record behind these values is ChEMBL document CHEMBL1649139, “A novel gene, erm(41), confers inducible macrolide resistance to clinical isolates of Mycobacterium abscessus but is absent from Mycobacterium chelonae” (2009).
